pKi data for two compounds are collected here from ChEMBL document CHEMBL1132324, “Structure-activity relationships in 1,4-benzodioxan-related compounds. 6. Role of the dioxane unit on selectivity for alpha(1)-adrenoreceptor subtypes” (J Med Chem, 1999).

Assay [1] has as its target T1, Adrenergic receptor alpha-2 (Rattus norvegicus) (UniProt P22086+P19328+P22909). The assay can be described thus: The binding affinity was evaluated on Alpha-2 adrenergic receptor expressed in rat cortex by using [3H]rauwolscine as radioligand. Put shortly:
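Male Sprague-Dawley rat cerebral cortex membranes, washed in Tris-HCl pH 7.4 and resuspended with 10 μM pargyline and 0.1% ascorbic acid. Incubated 30 min at 25 °C with 0.5–1.5 nM [3H]rauwolscine. Nonspecific binding with 10 μM phentolamine. Filtration on PEI-treated filters. Ki by Cheng-Prusoff. 2–3 experiments in triplicate.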

The target in assay [2] is T2, Alpha-1D adrenergic receptor (Homo sapiens) (UniProt P25100).
T2 sequence (whole entry): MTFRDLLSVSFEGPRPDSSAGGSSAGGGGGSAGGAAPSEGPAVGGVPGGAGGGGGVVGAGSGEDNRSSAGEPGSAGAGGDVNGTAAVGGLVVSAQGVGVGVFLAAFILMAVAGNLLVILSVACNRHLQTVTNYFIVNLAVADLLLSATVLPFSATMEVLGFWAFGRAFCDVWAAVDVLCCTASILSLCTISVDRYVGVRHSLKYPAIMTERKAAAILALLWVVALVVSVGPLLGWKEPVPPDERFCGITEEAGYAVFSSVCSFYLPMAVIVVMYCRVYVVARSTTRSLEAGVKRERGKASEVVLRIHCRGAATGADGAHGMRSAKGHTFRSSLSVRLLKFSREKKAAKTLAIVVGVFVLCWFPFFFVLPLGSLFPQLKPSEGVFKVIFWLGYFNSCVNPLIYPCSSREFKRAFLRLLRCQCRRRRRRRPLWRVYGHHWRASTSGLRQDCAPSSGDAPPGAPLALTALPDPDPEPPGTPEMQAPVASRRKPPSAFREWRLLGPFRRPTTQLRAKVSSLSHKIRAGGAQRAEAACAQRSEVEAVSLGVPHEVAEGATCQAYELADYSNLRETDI
The assay can be described thus: The binding affinity was evaluated on cloned human alpha-1D adrenergic receptor expressed in chinese hamster ovary(CHO) cells by using [3H]prazosin as radioligand. The class given is cell-based. In a few lines: (§1)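 Membranes (30 μg protein) from CHO cells stably expressing each human α1 subtype, in 50 mM Tris-HCl pH 7.4. Incubated with 0.1–0.4 nM [3H]prazosin for 30 min at 25 °C, competitor 1 pM–10 μM. Nonspecific binding with 10 μM phentolamine. Ki by Cheng-Prusoff. 2–3 experiments in triplicate.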

The target of assay [3] is T3, Alpha-1A adrenergic receptor (Homo sapiens) (UniProt P35348).
T3 sequence (whole entry): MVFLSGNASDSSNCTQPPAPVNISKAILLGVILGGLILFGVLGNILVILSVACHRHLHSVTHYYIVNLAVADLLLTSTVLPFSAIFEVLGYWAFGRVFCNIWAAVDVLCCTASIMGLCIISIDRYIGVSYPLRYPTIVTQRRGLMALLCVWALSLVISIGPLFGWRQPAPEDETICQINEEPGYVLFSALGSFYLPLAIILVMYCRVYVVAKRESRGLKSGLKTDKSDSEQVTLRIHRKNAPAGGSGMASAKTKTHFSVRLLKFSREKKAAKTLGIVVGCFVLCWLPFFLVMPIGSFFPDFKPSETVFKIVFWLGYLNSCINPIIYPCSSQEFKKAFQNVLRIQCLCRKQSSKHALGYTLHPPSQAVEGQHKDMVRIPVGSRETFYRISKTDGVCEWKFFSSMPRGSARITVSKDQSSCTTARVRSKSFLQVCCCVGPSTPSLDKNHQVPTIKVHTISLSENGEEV
The assay can be described thus: The binding affinity was evaluated on cloned human alpha-1A adrenergic receptor expressed in chinese hamster ovary(CHO) cells by using [3H]prazosin as radioligand. Format: cell-based. Put shortly: as §1

Assay [4] deals with T4, Alpha-1B adrenergic receptor (Homo sapiens) (UniProt P35368).
T4 sequence (whole entry): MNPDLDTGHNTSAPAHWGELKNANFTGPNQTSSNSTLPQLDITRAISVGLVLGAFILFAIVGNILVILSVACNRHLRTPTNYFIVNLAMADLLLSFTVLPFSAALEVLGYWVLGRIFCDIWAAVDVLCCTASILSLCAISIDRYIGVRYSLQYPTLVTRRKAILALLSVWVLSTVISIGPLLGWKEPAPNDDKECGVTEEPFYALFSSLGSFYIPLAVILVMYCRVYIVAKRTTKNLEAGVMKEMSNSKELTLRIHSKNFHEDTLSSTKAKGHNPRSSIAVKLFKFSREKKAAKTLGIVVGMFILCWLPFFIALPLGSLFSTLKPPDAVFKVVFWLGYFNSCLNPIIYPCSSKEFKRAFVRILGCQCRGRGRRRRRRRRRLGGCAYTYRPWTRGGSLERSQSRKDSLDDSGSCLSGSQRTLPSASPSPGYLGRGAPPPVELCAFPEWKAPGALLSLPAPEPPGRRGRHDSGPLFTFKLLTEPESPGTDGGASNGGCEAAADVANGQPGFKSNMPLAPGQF
The assay can be described thus: The binding affinity was evaluated on cloned human alpha-1B adrenergic receptor expressed in chinese hamster ovary(CHO) cells by using [3H]prazosin as radioligand. Format: cell-based. Put shortly:
as §1

In assay [5] the target is T1, Adrenergic receptor alpha-2 (Rattus norvegicus). The assay can be described thus: The binding affinity was evaluated on alpha-2 adrenergic receptor expressed in rat cortex by using [3H]rauwolscine as radioligand. In a few lines: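 Male Sprague-Dawley rat cerebral cortex membranes, washed in Tris-HCl pH 7.4 and held in buffer with 10 μM pargiline and 0.1% ascorbic acid. Incubated 30 min at 25 °C with 0.5-1.5 nM [3H]rauwolscine; nonspecific binding with 10 μM phentolamine. Filtration, scintillation counting. Ki from Cheng-Prusoff; 2-3 experiments in triplicate.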

The term pKi denotes the negative decadic logarithm of the Ki, by convention in mol/L. A high value points to a low Ki. Regarding `COc1cccc(OC)c1OCCNCC1Oc2ccccc2CC1c1ccccc1` (stereo in doubt; 7), the pKi in assay [1] was < 6.

With `COc1cccc(OC)c1OCCNCC1C(=O)c2ccccc2OC1c1ccccc1` (stereo not given), the negative-log Ki (pKi) in assay [2] is 7.93; in assay [3] it was 9.22; in assay [4], 6.84; in assay [5], < 6.
